Assay outcomes (PubChem)
Runt-CBFb FRET: Runt domain-CBFb interaction inhibition; inhibition, % at 20 µM; 220,000 tested, 0.46% active; Q01196+Q13951; Cerulean-Runt/Venus-CBFb FRET ratio 530/480, 1 h;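 active means inhibition over about 50% at 20 µM in the single-dose screen, limit read from the data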;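 further: 0% = DMSO wells and 100% = excess unlabeled CBFb competitor control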
Target sequence (Q01196 whole entry, looked up, the tested form may be a part): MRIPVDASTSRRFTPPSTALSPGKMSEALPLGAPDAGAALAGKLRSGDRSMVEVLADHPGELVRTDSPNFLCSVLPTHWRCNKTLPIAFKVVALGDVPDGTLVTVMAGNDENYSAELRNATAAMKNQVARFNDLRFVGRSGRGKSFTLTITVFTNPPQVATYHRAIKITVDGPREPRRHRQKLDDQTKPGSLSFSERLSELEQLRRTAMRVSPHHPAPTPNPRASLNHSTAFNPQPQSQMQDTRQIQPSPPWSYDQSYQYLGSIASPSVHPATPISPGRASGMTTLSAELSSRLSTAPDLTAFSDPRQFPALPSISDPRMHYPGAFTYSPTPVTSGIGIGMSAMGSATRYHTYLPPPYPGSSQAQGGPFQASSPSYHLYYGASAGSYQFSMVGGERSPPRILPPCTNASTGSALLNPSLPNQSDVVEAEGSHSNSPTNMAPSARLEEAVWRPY
Target sequence (Q13951 whole entry, looked up, the tested form may be a part): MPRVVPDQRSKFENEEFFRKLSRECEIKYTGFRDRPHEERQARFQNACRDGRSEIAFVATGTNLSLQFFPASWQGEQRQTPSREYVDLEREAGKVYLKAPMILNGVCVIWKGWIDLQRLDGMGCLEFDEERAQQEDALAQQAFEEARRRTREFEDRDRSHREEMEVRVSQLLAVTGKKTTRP
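Assay system: Cerulean-Runt domain fusion protein, energy donor; Signal: fluorescence energy transfer, 422 nm excitation, 530/480 nm emission; Timing: 1 h compound exposure, room temperature; Control set: unlabeled CBFb; Medium: Tris buffer pH 7.5 with salts and BSA; Compound: single test concentration of 20 µM, 1% DMSO final; Probe or stimulus: Venus-CBFb 100 nM.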
RanGTP-Impb inh: inhibitors of RanGTP-importin-beta interaction, primary screen, biochemical, FRET, CFP-Ran, YFP-importin-beta, homogeneous. AID 2216. cell-free CFP-Ran/YFP-importin-beta FRET ratio. 300,000 tested, 1.1% active. inhibition, % (no concentration beside the values);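 active means more than half of the replicate wells show a fall in the fluorescence ratio signal beyond about 16%, limit read from the data, passing the limit was not always enough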;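 further: 0% = DMSO wells and 100% = Ran loaded with GDP instead of GTP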
Hck-Nef inh: inhibitors of human Hck kinase activated by Nef | 220,000 tested, 0.68% active | inhibition, % at 20 µM | Recombinant Hck-YEEI plus Nef, Z-Lyte FRET kinase assay;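 active means Hck-Nef kinase inhibition above about 50%, limit read from the data; inactive means inhibition below that limit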;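 further: 0% = DMSO with Hck plus Nef and 100% = Hck alone without Nef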
Tb hexokinase: blocks Trypanosoma brucei hexokinase 1 activity; recombinant TbHK1, G6PDH-coupled NADH A340; inhibition, % at 10 µM; 220,000 tested, 0.11% active; AID 1430;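 active means inhibition of 50% or more in the single-dose primary screen; inactive means inhibition below 50%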
Runt-SMMHC FRET: Runt domain-CBFb-SMMHC interaction inhibition. Q01196+Q13951. Cerulean-Runt/Venus-CBFb-SMMHC FRET ratio 530/480, 1 h. inhibition, % at 20 µM. 220,000 tested, 0.74% active;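 active means mean inhibition across duplicate retests at 20 µM reaching about 50%, limit read from the data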;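 further: 0% = DMSO wells and 100% = wells with excess untagged CBFb-SMMHC; inhibitors lower the FRET ratio by blocking Runt binding to CBFb-SMMHC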
p97 inhibitor: inhibitors of human p97 ATPase | P55072 | recombinant p97 ATPase, Kinase-Glo ATP luminescence, 3 h | inhibition, % at 8 µM | 220,000 tested, 0.42% active; in the data active means inhibition above about 15%;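 further: 0% = DMSO vehicle and 100% = wells lacking enzyme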
G6PDH counter: Leuconostoc glucose-6-phosphate dehydrogenase inhibition, counter-screen. shares compounds with Tb hexokinase. purified G6PDH, NADH absorbance, 1 h. inhibition, % at 10 µM. 210 tested, 7% active. AID 2516;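 active means at least 50% inhibition in the glucose-6-phosphate dehydrogenase coupled counterscreen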
TbHK1 rescreen: T. brucei hexokinase 1 inhibition, rescreen; shares compounds with Tb hexokinase; recombinant TbHK1, G6PDH-coupled NADH A340 absorbance; inhibition, % at 10 µM; 210 tested, 10% active; AID 2560;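 active means inhibition of at least 50% in both of the two screening runs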;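 further: 0% and 100% set by the maximum and minimum signal control wells on each plate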
The depositor's hits bear a star; nt = no result given; + = active, no number. An excerpt weighted towards active compounds, which were near 2.1% of everything screened.

SMILES | Runt-CBFb FRET | RanGTP-Impb inh | Hck-Nef inh | Tb hexokinase | Runt-SMMHC FRET | p97 inhibitor | others
Cc1cc(C)n(CCC(=O)N/N=C/c2c(O)ccc3ccccc23)n1 | 29 | 36* | 10 | -25 | 45 | 4
Cc1ccc(-n2cc(CNCCN3CCOC3=O)c(-c3cccc(C)c3)n2)cc1 | nt | 2 | 15 | -8 | nt | 1
Cc1ccc(S(=O)(=O)NNC(=S)NC(=O)c2ccc([N+](=O)[O-])cc2)cc1 | 16 | -1 | 18 | 78* | 6 | 6 | G6PDH counter=-26;TbHK1 rescreen=10
N#C/C(=C(/O)COc1ccc(Cl)cc1)c1nc2ccccc2s1 | -3 | -4 | -4 | -36 | -3 | 2
CCn1cc(S(=O)(=O)N2CCCC2)cn1 | nt | 5 | nt | nt | nt | nt
Cc1ccc2nc(N3CCN(C=O)CC3)nc(-c3ccccc3)c2c1 | 14 | 54* | 12 | -8 | 88* | -6
O=C(NCc1ccco1)c1cc2ccc(O)cc2oc1=O | 18 | 158* | + | -3 | 58* | -13
CCC(CO)[n+]1c(C)cc(/C=C2\Sc3ccccc3N2Cc2ccccc2)cc1C (configuration not stated) | 43 | nt | 2 | 13 | 64* | -4
COc1ccc(CNc2ncnc3c2[nH]c2cc(OC)c(OC)cc23)cc1 | 0 | 2 | 13 | -16 | -2 | 10
CC1(C)OC(=O)C(=CNc2ncccn2)C(=O)O1 | 0 | -1 | 4 | 52* | 4 | 4 | G6PDH counter=-27;TbHK1 rescreen=-25
Nc1nnnn1CC(=O)N/N=C/c1cc([N+](=O)[O-])ccc1Cl | 0 | 0 | -3 | -2 | 2 | 8
CC(C)(C)C1CCc2c(sc3c2C(=O)NC(c2ccco2)N3)C1 (configuration not stated) | 2 | 4 | 5 | -13 | 6 | -4
Cc1c(NC(=O)COC(=O)CCc2c[nH]c3ccccc23)c(=O)n(-c2ccccc2)n1C | nt | -2 | nt | nt | nt | nt
CSc1nn2cc(CCN3CCOCC3)c(-c3ccc(F)cc3)nc2c1C#N | -2 | 6 | 6 | -1 | 0 | -4
O=C(O)C1CCCCC1C(=O)NCCCN1CCOCC1 (configuration not stated) | -3 | 6 | 5 | 51* | -1 | 0 | G6PDH counter=-7;TbHK1 rescreen=-3
Cc1ccc2nc3c(cc(C(=O)NCC4CCCO4)n3C)c(=O)n2c1 (configuration not stated) | 19 | nt | 27 | -5 | 89* | 3
COc1ccc(CCN(C)C(=O)c2ccc(S(=O)(=O)Nc3ccccc3F)cc2)cc1OC | nt | 6 | nt | nt | nt | nt
COc1ccc(NC(=O)c2cccc3cccnc23)cc1S(N)(=O)=O | nt | 3 | nt | nt | nt | nt
CCCCCCOC(=O)C(C#N)c1nc2ccccc2nc1N1CCN(CC)CC1 (configuration not stated) | 12 | 0 | 1 | -3 | 15 | -2
COc1cc(C2C(C#N)=C(N)OC3=C2C(=O)CC(C)(C)C3)c([N+](=O)[O-])cc1OC (configuration not stated) | nt | -14 | 12 | -17 | -45 | 4
COc1ccc(C2C(C#N)=C(N)SC(N)=C2C#N)cc1OC | 13 | 48* | 6 | -12 | 12 | 5
CCC(C)[C@H](NC(=O)N1CCCCC1)C(=O)OC (some centres not stated) | 1 | 23* | 8 | -9 | -5 | 10
O=C(Cc1cccs1)NC(Cc1c[nH]c2ccccc12)C(=O)O (configuration not stated) | nt | 1 | nt | nt | nt | nt
CC(C)C(O)P(=O)(OCc1ccccc1)c1ccc(N(C)C)cc1 (configuration not stated) | 3 | -1 | 9 | 57* | -8 | 1 | G6PDH counter=-5;TbHK1 rescreen=2
CCOC(=O)N1CCC(NC(=O)CS(=O)Cc2nc(-c3ccccc3C)oc2C)CC1 (configuration not stated) | nt | 164* | nt | nt | nt | nt
SMILES | Runt-CBFb FRET | RanGTP-Impb inh | Hck-Nef inh | Tb hexokinase | Runt-SMMHC FRET | p97 inhibitor | others
CCN1CCN(c2nc3ccccn3c(=O)c2C=O)CC1 | nt | 110* | nt | nt | nt | nt
Cc1coc2c1c(C)cc1oc(=O)c(CC(=O)NCCCN3CCCC3=O)c(C)c12 | nt | 0 | nt | nt | nt | nt
N#Cc1cc2c(=O)n3ccccc3nc2n(-c2ccc(Cl)cc2)c1=O | 47 | nt | 173* | -6 | 90* | 2
c1ccc(-c2ccc(-c3nccc4ccccc34)[nH]2)cc1 | 30 | nt | 57* | -11 | 61* | 2
Cc1ccc2c(cnn2C(=O)CCCC(=O)NCc2ccc(Cl)cc2)c1 | nt | 26* | nt | nt | nt | nt
Cc1cc(NC(=O)COC(=O)CCCOc2ccc(Cl)cc2C)no1 | -2 | 5 | 3 | 55* | -3 | 3 | G6PDH counter=0;TbHK1 rescreen=-4
Cc1ccc(CNC(=O)/C(C#N)=C\c2ccc(N(C)C)cc2)cc1 | 12 | 72* | 3 | 5 | 61* | 1
Cc1cc(NC(=O)C(C)SCC(=O)OCC(=O)N(C)c2ccccc2)no1 (configuration not stated) | nt | 5 | nt | nt | nt | nt
O=C(/C=C/c1ccccc1)Nc1nnc(-c2ccco2)o1 | 0 | 1 | 10 | -17 | 0 | 3
Cc1ccc(N=c2oc3cc(O)ccc3cc2C(N)=O)cc1 | 10 | 181* | 46 | -5 | 46 | -1
O=C(COC(=O)c1cccs1)NCc1ccco1 | -1 | -2 | nt | nt | 3 | nt
CSc1ccccc1NC(=O)C1CCCN(S(C)(=O)=O)C1 (configuration not stated) | nt | 1 | nt | nt | nt | nt
COc1cc(C2Nc3ccccc3NC3=C2C(=O)CC(c2ccc(OC)c(OC)c2)C3)ccc1O (configuration not stated) | 11 | 5 | 15 | -47 | 56* | 2
CCOC(=O)/C(C#N)=C1/C=CN(c2ccccc2)C=N1 | -1 | 2 | -1 | -60 | 2 | 2
COc1ccc(-c2ccc(-c3noc(-c4cccc(OC)c4)n3)c(OC)n2)cc1 | -1 | 9 | 10 | -29 | -15 | 8
N#CC1=C(N)Oc2cc(N)ccc2C1c1ccsc1 (configuration not stated) | 23 | 33* | 1 | -6 | 23 | 3
Cc1ccc(/C(N)=N/OC(=O)N2CCOCC2)cc1 | 74* | 3 | 0 | 0 | -120 | 0
